# Reference: ChEMBL document CHEMBL1159095, “Synthesis and optimization of thiadiazole derivatives as a novel class of substrate competitive c-Jun N-terminal kinase inhibitors” (Bioorg Med Chem, 2010)
# The source made the active and inactive calls. No cut-off for these calls is given here.
# Tested on: not listed separately
# Experiment: Metabolic stability in rat plasma assessed as compound remaining after 30 mins by LC/MS-MS
# Type: ADME, cell-free
# Conditions: read-out: Stability
# In short: (§1)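 Compound at 1 μM (2.5% final DMSO) incubated in fresh rat plasma at 37 °C. Reactions stopped at 0, 30 and 60 min with two volumes of methanol containing internal standard, then precipitated, centrifuged and analysed by LC-MS. Percent parent remaining relative to 0 min calculated from peak-area ratios to internal standard. Run in duplicate with a plasma-labile positive control.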
row,SMILES,remaining at 0.5 h
1,CCCNc1nnc(Sc2ncc([N+](=O)[O-])s2)s1,48.1%
2,CCC(C)Nc1nnc(Sc2ncc([N+](=O)[O-])s2)s1 (stereo not given),90%
3,COCCNc1nnc(Sc2ncc([N+](=O)[O-])s2)s1,79.7%
4,COc1ccc(CCNc2nnc(Sc3ncc([N+](=O)[O-])s3)s2)cc1OC,6.05%

# Biological target: T1, Mitogen-activated protein kinase 9 (Homo sapiens, UniProt P45984)
# Experiment: Displacement of biotin-labeled pep-JIP1from JNK2 at 50 uM by DELFIA assay
# Conditions: not given
# In short: (§2)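 Added Eu-labelled anti-GST antibody (300 ng/ml; 1.9 nM), compound in DMSO and GST-JNK2 at 10 nM final. Incubated 1 hr at 0 °C, washed 5 times, enhancement solution added, fluorescence read after 10 min (ex 340, em 615 nm). Controls were unlabelled peptide and no-compound blanks.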
# Target sequence in this assay (P45984 whole entry, looked up): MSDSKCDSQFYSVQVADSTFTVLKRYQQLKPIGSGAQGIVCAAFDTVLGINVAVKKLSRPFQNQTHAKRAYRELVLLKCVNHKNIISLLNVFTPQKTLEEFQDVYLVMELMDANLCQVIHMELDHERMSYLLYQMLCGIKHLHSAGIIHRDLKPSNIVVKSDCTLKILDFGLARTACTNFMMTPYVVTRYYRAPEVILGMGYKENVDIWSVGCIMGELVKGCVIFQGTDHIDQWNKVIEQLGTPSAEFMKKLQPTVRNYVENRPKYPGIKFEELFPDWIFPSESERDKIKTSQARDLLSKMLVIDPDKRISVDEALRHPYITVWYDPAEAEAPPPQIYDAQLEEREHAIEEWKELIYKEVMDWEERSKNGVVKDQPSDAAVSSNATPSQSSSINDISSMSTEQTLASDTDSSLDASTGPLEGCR
row,SMILES,inhibition
1,CCCCNc1nnc(Sc2ncc([N+](=O)[O-])s2)s1,20%
2,O=[N+]([O-])c1cnc(Sc2nnc(NCc3ccccc3)s2)s1,20%
3,CC(C)(C)Nc1nnc(Sc2ncc([N+](=O)[O-])s2)s1,20%

# Biological target: T2, Mitogen-activated protein kinase 8 (Homo sapiens, UniProt P45983)
# T2 sequence (P45983 whole entry): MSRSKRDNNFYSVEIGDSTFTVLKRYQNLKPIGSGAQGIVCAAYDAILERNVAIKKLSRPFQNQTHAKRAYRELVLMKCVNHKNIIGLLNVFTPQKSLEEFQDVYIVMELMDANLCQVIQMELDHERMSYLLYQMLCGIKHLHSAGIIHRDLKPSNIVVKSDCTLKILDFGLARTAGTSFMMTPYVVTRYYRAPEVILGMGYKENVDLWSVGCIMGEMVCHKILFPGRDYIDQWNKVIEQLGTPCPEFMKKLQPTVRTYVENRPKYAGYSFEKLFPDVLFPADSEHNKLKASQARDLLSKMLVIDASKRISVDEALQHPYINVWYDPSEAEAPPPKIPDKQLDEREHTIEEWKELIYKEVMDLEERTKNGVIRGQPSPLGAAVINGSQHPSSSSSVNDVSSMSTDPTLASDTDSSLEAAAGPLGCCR
# Experiment: Inhibition of JNK1 up to 25 uM by TR-FRET assay
# Conditions: not given
# In short: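 LanthaScreen TR-FRET kinase assay. JNK1 at 35 ng/mL, ATF2 substrate at 400 nM and ATP at 0.2 μM in 50 mM HEPES pH 7.5, 10 mM MgCl2, 1 mM EGTA, 0.01% Brij-35, with compound. Reaction ran 1 hr at room temperature, then terbium-labelled antibody plus EDTA were added. After a further hour, the 520/495 nm emission ratio was read.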
row,SMILES,inhibition
1,CCCCNc1nnc(Sc2ncc([N+](=O)[O-])s2)s1,inactive
2,O=[N+]([O-])c1cnc(Sc2nnc(NCc3ccccc3)s2)s1,inactive
3,CC(C)(C)Nc1nnc(Sc2ncc([N+](=O)[O-])s2)s1,inactive

# Biological target: T2, Mitogen-activated protein kinase 8
# Experiment: Inhibition of JNK1 by TR-FRET assay
# Conditions: not given
# In short: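 LanthaScreen TR-FRET kinase assay. JNK1 at 35 ng/mL, ATF2 substrate at 400 nM and ATP at 0.2 μM in 50 mM HEPES pH 7.5, 10 mM MgCl2, 1 mM EGTA, 0.01% Brij-35, with compound. Reaction ran 1 hr at room temperature, then terbium-labelled antibody plus EDTA were added.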
row,SMILES,IC50
1,COc1ccc(CNc2nnc(Sc3ncc([N+](=O)[O-])s3)s2)cc1,9.1 µM
2,CCCNc1nnc(Sc2ncc([N+](=O)[O-])s2)s1,6.7 µM
3,CCC(C)Nc1nnc(Sc2ncc([N+](=O)[O-])s2)s1 (stereo not given),3 µM
4,COCCNc1nnc(Sc2ncc([N+](=O)[O-])s2)s1,4.8 µM
5,COc1ccc(CCNc2nnc(Sc3ncc([N+](=O)[O-])s3)s2)cc1OC,5.7 µM
6,O=[N+]([O-])c1cnc(Sc2nnc(NCC3CCCO3)s2)s1 (stereo not given),10 µM
7,CCNc1nnc(Sc2ncc([N+](=O)[O-])s2)s1,100 µM

# Biological target: Furin (Homo sapiens, UniProt P09958)
# Sequence (P09958 whole entry): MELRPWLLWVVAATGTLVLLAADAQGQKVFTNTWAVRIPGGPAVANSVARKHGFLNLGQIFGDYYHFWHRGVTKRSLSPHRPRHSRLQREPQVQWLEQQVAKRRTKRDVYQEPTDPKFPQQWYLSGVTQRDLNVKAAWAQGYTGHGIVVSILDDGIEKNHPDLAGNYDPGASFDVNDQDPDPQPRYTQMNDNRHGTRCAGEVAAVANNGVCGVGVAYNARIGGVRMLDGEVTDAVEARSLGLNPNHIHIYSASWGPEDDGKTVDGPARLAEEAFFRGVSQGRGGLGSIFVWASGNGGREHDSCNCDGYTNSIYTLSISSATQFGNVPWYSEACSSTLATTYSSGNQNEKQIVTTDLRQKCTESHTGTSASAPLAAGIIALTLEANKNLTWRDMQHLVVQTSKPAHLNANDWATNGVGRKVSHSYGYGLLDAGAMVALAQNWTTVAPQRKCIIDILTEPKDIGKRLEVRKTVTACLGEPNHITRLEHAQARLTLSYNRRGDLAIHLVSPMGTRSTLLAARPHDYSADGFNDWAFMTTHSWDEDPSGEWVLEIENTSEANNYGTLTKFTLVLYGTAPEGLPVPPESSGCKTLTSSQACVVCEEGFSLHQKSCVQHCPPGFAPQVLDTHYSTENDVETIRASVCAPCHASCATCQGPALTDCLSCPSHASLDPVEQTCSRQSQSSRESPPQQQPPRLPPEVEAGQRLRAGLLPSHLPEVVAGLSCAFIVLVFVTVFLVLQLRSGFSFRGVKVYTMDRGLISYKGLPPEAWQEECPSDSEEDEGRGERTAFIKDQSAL
# Experiment: Inhibition of FURIN
# Conditions: not given
row,SMILES,IC50
1,CCCNc1nnc(Sc2ncc([N+](=O)[O-])s2)s1,> 50 µM
2,CCC(C)Nc1nnc(Sc2ncc([N+](=O)[O-])s2)s1 (stereo not given),> 50 µM
3,COCCNc1nnc(Sc2ncc([N+](=O)[O-])s2)s1,> 50 µM
4,COc1ccc(CCNc2nnc(Sc3ncc([N+](=O)[O-])s3)s2)cc1OC,> 50 µM

# Biological target: T3, Lethal factor (Bacillus anthracis, UniProt P15917)
# T3 sequence (P15917 whole entry): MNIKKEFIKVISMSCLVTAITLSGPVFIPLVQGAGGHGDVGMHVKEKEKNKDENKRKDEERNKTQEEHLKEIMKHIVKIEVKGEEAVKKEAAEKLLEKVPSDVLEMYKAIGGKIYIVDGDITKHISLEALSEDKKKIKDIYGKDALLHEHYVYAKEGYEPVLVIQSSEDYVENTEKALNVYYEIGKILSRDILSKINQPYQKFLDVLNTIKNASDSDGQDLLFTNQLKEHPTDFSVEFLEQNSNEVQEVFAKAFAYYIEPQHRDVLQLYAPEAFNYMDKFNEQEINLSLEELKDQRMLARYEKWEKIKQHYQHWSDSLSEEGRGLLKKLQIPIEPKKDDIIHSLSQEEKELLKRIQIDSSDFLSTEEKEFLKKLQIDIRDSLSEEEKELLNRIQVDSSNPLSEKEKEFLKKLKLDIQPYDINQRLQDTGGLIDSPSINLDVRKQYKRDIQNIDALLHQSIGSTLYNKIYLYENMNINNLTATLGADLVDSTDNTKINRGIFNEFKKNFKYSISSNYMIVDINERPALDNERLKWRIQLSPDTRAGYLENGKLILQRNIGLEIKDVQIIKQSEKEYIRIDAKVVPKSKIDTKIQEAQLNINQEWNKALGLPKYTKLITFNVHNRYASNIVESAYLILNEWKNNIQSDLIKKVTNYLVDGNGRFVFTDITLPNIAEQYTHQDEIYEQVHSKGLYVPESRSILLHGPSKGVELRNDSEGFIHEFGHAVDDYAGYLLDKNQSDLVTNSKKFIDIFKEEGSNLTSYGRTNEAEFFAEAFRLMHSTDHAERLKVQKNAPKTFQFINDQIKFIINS
# Experiment: Inhibition of Bacillus anthracis anthrax lethal factor
# Conditions: not given
row,SMILES,IC50
1,CCCNc1nnc(Sc2ncc([N+](=O)[O-])s2)s1,> 100 µM
2,CCC(C)Nc1nnc(Sc2ncc([N+](=O)[O-])s2)s1 (stereo not given),> 100 µM
3,COCCNc1nnc(Sc2ncc([N+](=O)[O-])s2)s1,> 100 µM
4,COc1ccc(CCNc2nnc(Sc3ncc([N+](=O)[O-])s3)s2)cc1OC,> 100 µM

# Biological target: RAC-alpha serine/threonine-protein kinase (Homo sapiens, UniProt P31749)
# Sequence (P31749 whole entry): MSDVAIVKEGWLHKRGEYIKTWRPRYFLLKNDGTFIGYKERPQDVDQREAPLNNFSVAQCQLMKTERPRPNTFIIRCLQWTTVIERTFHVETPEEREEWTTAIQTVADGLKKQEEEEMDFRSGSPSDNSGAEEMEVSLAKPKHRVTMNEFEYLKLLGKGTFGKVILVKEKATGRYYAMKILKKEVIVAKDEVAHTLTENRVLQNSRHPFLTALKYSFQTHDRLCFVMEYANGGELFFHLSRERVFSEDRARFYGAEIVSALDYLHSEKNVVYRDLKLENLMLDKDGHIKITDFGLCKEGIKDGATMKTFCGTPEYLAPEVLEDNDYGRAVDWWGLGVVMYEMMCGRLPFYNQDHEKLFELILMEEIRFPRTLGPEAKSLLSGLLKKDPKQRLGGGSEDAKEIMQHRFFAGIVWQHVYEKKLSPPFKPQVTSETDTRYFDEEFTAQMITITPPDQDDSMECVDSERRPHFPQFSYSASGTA
# Experiment: Inhibition of AKT
# Conditions: not given
row,SMILES,IC50
1,CCCNc1nnc(Sc2ncc([N+](=O)[O-])s2)s1,> 100 µM
2,CCC(C)Nc1nnc(Sc2ncc([N+](=O)[O-])s2)s1 (stereo not given),> 100 µM
3,COCCNc1nnc(Sc2ncc([N+](=O)[O-])s2)s1,> 100 µM
4,COc1ccc(CCNc2nnc(Sc3ncc([N+](=O)[O-])s3)s2)cc1OC,> 100 µM

# Biological target: Mitogen-activated protein kinase 14 (Homo sapiens, UniProt Q16539)
# Sequence (Q16539 whole entry): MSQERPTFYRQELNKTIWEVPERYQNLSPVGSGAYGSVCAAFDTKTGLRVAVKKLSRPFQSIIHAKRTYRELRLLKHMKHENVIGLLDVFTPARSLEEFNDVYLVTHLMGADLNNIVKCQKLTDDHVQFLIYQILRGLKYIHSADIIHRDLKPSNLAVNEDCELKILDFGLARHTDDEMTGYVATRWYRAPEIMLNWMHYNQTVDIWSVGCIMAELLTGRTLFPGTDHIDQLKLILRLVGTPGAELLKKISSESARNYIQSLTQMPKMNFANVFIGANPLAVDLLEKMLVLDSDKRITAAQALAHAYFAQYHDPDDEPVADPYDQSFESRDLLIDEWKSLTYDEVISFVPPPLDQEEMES
# Experiment: Inhibition of p38alpha MAPK
# Conditions: not given
row,SMILES,IC50
1,CCCNc1nnc(Sc2ncc([N+](=O)[O-])s2)s1,> 100 µM
2,CCC(C)Nc1nnc(Sc2ncc([N+](=O)[O-])s2)s1 (stereo not given),> 100 µM
3,COCCNc1nnc(Sc2ncc([N+](=O)[O-])s2)s1,> 100 µM
4,COc1ccc(CCNc2nnc(Sc3ncc([N+](=O)[O-])s3)s2)cc1OC,> 100 µM

# Biological target: Mitogen-activated protein kinase 9 (Homo sapiens, UniProt P45984, C163S)
# Sequence (P45984 whole entry C163S): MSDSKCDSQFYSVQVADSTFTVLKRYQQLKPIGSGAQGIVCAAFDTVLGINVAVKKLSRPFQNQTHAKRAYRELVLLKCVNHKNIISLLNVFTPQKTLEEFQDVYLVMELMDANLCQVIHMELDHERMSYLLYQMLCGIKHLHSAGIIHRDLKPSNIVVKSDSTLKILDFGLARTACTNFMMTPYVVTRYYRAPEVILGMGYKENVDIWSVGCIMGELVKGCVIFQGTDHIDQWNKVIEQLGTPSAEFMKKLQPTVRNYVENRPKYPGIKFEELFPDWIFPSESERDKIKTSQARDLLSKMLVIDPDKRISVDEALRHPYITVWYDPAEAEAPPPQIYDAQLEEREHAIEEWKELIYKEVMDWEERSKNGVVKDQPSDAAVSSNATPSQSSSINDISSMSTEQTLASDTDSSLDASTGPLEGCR
# Experiment: Inhibition of JNK2 C163S mutant by isothermal calorimetry
# Conditions: not given
# In short: (§3)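 Isothermal titration calorimetry at 25 °C. C163S or wild-type JNK2 at 50 μM in 20 mM sodium phosphate pH 7.4 with 5% DMSO and 0.01% Triton X-100. Titrant at 750 μM in the same buffer.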
row,SMILES,Kd
1,CCCNc1nnc(Sc2ncc([N+](=O)[O-])s2)s1,7.2 µM
2,O=[N+]([O-])c1cnc(Sc2nnc(O)n2-c2ccc3c(c2)OCCO3)s1,51.1 µM
3,COCCNc1nnc(Sc2ncc([N+](=O)[O-])s2)s1,4.2 µM
4,COc1ccc(CCNc2nnc(Sc3ncc([N+](=O)[O-])s3)s2)cc1OC,1.9 µM

# Tested on: not listed separately
# Experiment: Permeability assessed as drug flux at pH 7.4 by PAMPA assay
# Type: ADME
# Conditions: not given
# In short: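 PAMPA: filter impregnated with 1-20% phospholipid in organic solvent over an acceptor plate of aqueous buffer at pH 7.4. Donor added from a 20 μM stock (DMSO <2%). An equilibrium plate was prepared in parallel, and percent flux was calculated from acceptor versus equilibrium concentrations. Reference compounds included.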
row,SMILES,permeability
1,CCCNc1nnc(Sc2ncc([N+](=O)[O-])s2)s1,30%
2,CCC(C)Nc1nnc(Sc2ncc([N+](=O)[O-])s2)s1 (stereo not given),7.9%
3,O=[N+]([O-])c1cnc(Sc2nnc(O)n2-c2ccc3c(c2)OCCO3)s1,5.5%
4,COCCNc1nnc(Sc2ncc([N+](=O)[O-])s2)s1,49.8%
5,COc1ccc(CCNc2nnc(Sc3ncc([N+](=O)[O-])s3)s2)cc1OC,76.3%

# Tested on: not listed separately
# Experiment: Inhibition of JNK-mediated TNF-alpha-stimulated c-Jun phosphorylation by cell-based TR-FRET assay
# Conditions: not given
# In short: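 HeLa cells stably expressing GFP-c-Jun(1-79) plated at 10000/well in Opti-MEM with 1% charcoal/dextran-treated FBS, no phenol red, and left overnight. Pretreated 60 min with compound, then stimulated 30 min with TNF-alpha at 2 ng/ml. Lysed in buffer containing 2 nM terbium anti-phospho-c-Jun (Ser73) antibody and equilibrated 1 h at room temperature. TR-FRET ratio Em520/Em490 read with excitation at 340 nm.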
row,SMILES,IC50
1,COc1ccc(CNc2nnc(Sc3ncc([N+](=O)[O-])s3)s2)cc1,21 µM
2,CCC(C)Nc1nnc(Sc2ncc([N+](=O)[O-])s2)s1 (stereo not given),20 µM
3,COCCNc1nnc(Sc2ncc([N+](=O)[O-])s2)s1,8 µM

# Biological target: T1, Mitogen-activated protein kinase 9
# Experiment: Inhibition of wild-type JNK2 by isothermal calorimetry
# Conditions: not given
# In short: as §3
# Target sequence in this assay (P45984 whole entry): as the sequence (P45984 whole entry, looked up) above
row,SMILES,Kd
1,CCCNc1nnc(Sc2ncc([N+](=O)[O-])s2)s1,9.4 µM
2,O=[N+]([O-])c1cnc(Sc2nnc(O)n2-c2ccc3c(c2)OCCO3)s1,8.1 µM
3,COCCNc1nnc(Sc2ncc([N+](=O)[O-])s2)s1,2.8 µM

# Tested on: not listed separately
# Experiment: Metabolic stability in rat plasma assessed as compound remaining after 60 mins by LC/MS-MS
# Type: ADME, cell-free
# Conditions: read-out: Stability
# In short: as §1
row,SMILES,remaining at 1 h
1,CCCNc1nnc(Sc2ncc([N+](=O)[O-])s2)s1,42%
2,O=[N+]([O-])c1cnc(Sc2nnc(O)n2-c2ccc3c(c2)OCCO3)s1,0%
3,COCCNc1nnc(Sc2ncc([N+](=O)[O-])s2)s1,35%
4,COc1ccc(CCNc2nnc(Sc3ncc([N+](=O)[O-])s3)s2)cc1OC,68%

# Biological target: T1, Mitogen-activated protein kinase 9
# Experiment: Displacement of biotin-labeled pep-JIP1from JNK2 by DELFIA assay
# Conditions: not given
# In short: as §2
# Target sequence in this assay (P45984 whole entry): as the sequence (P45984 whole entry, looked up) above
row,SMILES,IC50
1,COc1ccc(CNc2nnc(Sc3ncc([N+](=O)[O-])s3)s2)cc1,0.1 µM
2,CCCNc1nnc(Sc2ncc([N+](=O)[O-])s2)s1,0.29 µM
3,CCC(C)Nc1nnc(Sc2ncc([N+](=O)[O-])s2)s1 (stereo not given),0.14 µM
4,O=[N+]([O-])c1cnc(Sc2nnc(O)n2-c2ccc3c(c2)OCCO3)s1,0.5 µM
5,COCCNc1nnc(Sc2ncc([N+](=O)[O-])s2)s1,0.16 µM
6,COc1ccc(CCNc2nnc(Sc3ncc([N+](=O)[O-])s3)s2)cc1OC,0.1 µM
7,O=[N+]([O-])c1cnc(Sc2nnc(NCC3CCCO3)s2)s1 (stereo not given),0.47 µM
8,CCNc1nnc(Sc2ncc([N+](=O)[O-])s2)s1,10 µM
